Our source for the Activity, MIC and viability values is ChEMBL document CHEMBL1154358, “Xanalteric acids I and II and related phenolic compounds from an endophytic Alternaria sp. isolated from the mangrove plant Sonneratia alba” (J Nat Prod, 2009).

In general, MIC refers to the lowest concentration found to suppress growth.

≈ marks a conversion by molar mass, not a printed value. Calls of active or inactive are those of the source.

For one series, the system named is Staphylococcus aureus. Put plainly: Antibacterial activity against methicillin-resistant Staphylococcus aureus by broth dilution method. Format: functional. Summed up: (§1)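 Dilution assay following EUCAST criteria against multidrug-resistant bacterial or fungal strains. Compounds were tested from 250 down to 0.48 μg/mL. MIC was taken as the lowest concentration at which bacterial or fungal growth was inhibited.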
For orientation: In broth dilution the organism is exposed to a series of concentrations in liquid medium.

In another series the test system is Streptococcus pneumoniae. The series can be described thus: Antibacterial activity against multidrug-resistant Streptococcus pneumoniae by broth dilution method. Format: functional. Summed up: as §1
For the next series, the system named is Enterococcus faecium. Put plainly: Antibacterial activity against multidrug-resistant Enterococcus faecium by broth dilution method. Format: functional. In a few lines:
as §1

The subject of the next series is Enterobacter cloacae. Put plainly: Antibacterial activity against multidrug-resistant Enterobacter cloacae by broth dilution method. Format: functional. Summed up:
as §1

In a further series the test system is Aspergillus ficuum. The series can be described thus: Antifungal activity against multidrug-resistant Aspergillus ficuum by broth dilution method. The class given is functional.
For a further series, the system named is Candida albicans. The series can be described thus: Antifungal activity against multidrug-resistant Candida albicans by broth dilution method. Format: functional. In a few lines: as §1
In another series the test system is Escherichia coli. Put plainly: Antibacterial activity against multidrug-resistant Escherichia coli by broth dilution method. The class given is functional, organism-based. In a few lines:
as §1

The next series deals with Klebsiella pneumoniae. The series can be described thus: Antibacterial activity against multidrug-resistant Klebsiella pneumoniae by broth dilution method. Format: functional, organism-based. In a few lines: as §1
The test system of another series is Pseudomonas aeruginosa. The series can be described thus: Antibacterial activity against multidrug-resistant Pseudomonas aeruginosa by broth dilution method. Format: functional, organism-based. Summed up:
as §1

A further series deals with Acinetobacter baumannii. Put plainly: Antibacterial activity against multidrug-resistant Acinetobacter baumannii by broth dilution method. The class given is functional, organism-based.
The next series deals with Pichia kudriavzevii. Put plainly: Antifungal activity against multidrug-resistant Candida krusei by broth dilution method. The class given is functional, organism-based. Summed up:
as §1

A further series relates to Aspergillus fumigatus. The series can be described thus: Antifungal activity against multidrug-resistant Aspergillus fumigatus by broth dilution method. The class given is functional, organism-based. Summed up:
as §1

The nature of series [1]: Cytotoxicity against mouse L5178Y cells assessed as cell viability at 10 ug/ml after 24 hrs by MTT assay. The class given is cell-based. The settings on record: read-out: Activity. Summed up:
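Mouse lymphoma L5178Y cells; viability read by MTT tetrazolium microculture assay. Run as three independent experiments, each in triplicate. Medium with 0.1% (v/v) EtOH served as the negative control in every experiment.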
(Formazan colour is commonly taken as a measure of viable cells.)

For `Cc1cc(O)cc2oc(=O)c3c(O)cc(O)cc3c12`, the outcome in the series with Staphylococcus aureus, with Streptococcus pneumoniae, with Enterococcus faecium, in the series with Enterobacter cloacae, in the series with Aspergillus ficuum and in the series with Candida albicans was inactive. Also, the MIC result with Escherichia coli, with Klebsiella pneumoniae, in the series on Pseudomonas aeruginosa, in the series on Acinetobacter baumannii, with Pichia kudriavzevii and with Aspergillus fumigatus was “inactive” each time.
As for `O=C1C=Cc2c3c4c(c(O)ccc4c4ccc(O)c1c24)OC(C(=O)O)C3O` (centres undefined) [XANALTERIC ACID I], the viability at 24 h, 10 ug/ml in series [1] was 45%. This molecule also came in with an MIC in the series on Staphylococcus aureus of 125 µg/mL (≈ 343 µM). Further, the outcome in the series on Escherichia coli, in the series on Klebsiella pneumoniae, in the series with Pseudomonas aeruginosa, in the series on Acinetobacter baumannii, in the series on Pichia kudriavzevii and in the series with Aspergillus fumigatus was inactive.
Regarding `O=C1C[C@H](O)[C@@H]2c3c(ccc(O)c31)-c1ccc(O)c3c1[C@@]2(O)CCC3=O`, the result in the series with Staphylococcus aureus, with Streptococcus pneumoniae, in the series with Enterococcus faecium, in the series with Enterobacter cloacae, in the series with Aspergillus ficuum and in the series on Candida albicans was inactive. Also, the result in the series with Escherichia coli, in the series on Klebsiella pneumoniae, in the series with Pseudomonas aeruginosa, in the series on Acinetobacter baumannii, with Pichia kudriavzevii and in the series with Aspergillus fumigatus was inactive.
`COc1c(CC(C)O)c2c3c(CC(C)O)c(C(=O)O)oc4c(O)cc5c(c6c(cc(O)c(c1=O)c62)OCO5)c43` (centres undefined): the outcome with Staphylococcus aureus, in the series with Streptococcus pneumoniae, in the series with Enterococcus faecium, in the series with Enterobacter cloacae, in the series on Aspergillus ficuum and in the series on Candida albicans was inactive. Besides, the outcome in the series with Escherichia coli, in the series on Klebsiella pneumoniae, in the series with Pseudomonas aeruginosa, with Acinetobacter baumannii, in the series on Pichia kudriavzevii and in the series on Aspergillus fumigatus was inactive.
For `O=C1C[C@@H](O)[C@@H]2c3ccc(O)c4c3[C@@H](c3ccc(O)c1c32)[C@H](O)CC4=O`, the outcome in the series on Staphylococcus aureus, in the series with Streptococcus pneumoniae, in the series on Enterococcus faecium, with Enterobacter cloacae, in the series on Aspergillus ficuum and with Candida albicans was inactive. Moreover, the outcome in the series on Escherichia coli, in the series with Klebsiella pneumoniae, in the series on Pseudomonas aeruginosa, with Acinetobacter baumannii, in the series on Pichia kudriavzevii and with Aspergillus fumigatus was inactive.
On to `COc1cc(O)c(C(=O)O)c(-c2cc(O)c(O)cc2C)c1` [ALTENUSIN], for which the minimal inhibitory concentration (MIC) in the series with Staphylococcus aureus was 31.2 µg/mL (≈ 108 µM); against Streptococcus pneumoniae it was 31.2 µg/mL (≈ 108 µM); with Enterococcus faecium, 62.5 µg/mL (≈ 215 µM); in the series on Enterobacter cloacae it was 125 µg/mL (≈ 431 µM); in the series with Aspergillus ficuum, 62.5 µg/mL; in the series with Candida albicans it was 125 µg/mL (≈ 431 µM). Further, the result with Escherichia coli, in the series on Klebsiella pneumoniae, with Pseudomonas aeruginosa, in the series with Acinetobacter baumannii, in the series with Pichia kudriavzevii and in the series on Aspergillus fumigatus was inactive.
As to `O=C1C=Cc2c3c4c(c(O)ccc4c4ccc(O)c1c24)OC(O)(C(=O)O)C3` (centres undefined) [XANALTERIC ACID II], in series [1], the viability at 24 h, 10 ug/ml came out at 87.5%. Moreover, the MIC in the series with Staphylococcus aureus is 250 µg/mL (≈ 686 µM). Also, the outcome in the series with Escherichia coli, with Klebsiella pneumoniae, in the series with Pseudomonas aeruginosa, in the series with Acinetobacter baumannii, in the series with Pichia kudriavzevii and with Aspergillus fumigatus was inactive.
As for `COc1cc(O)c2c(=O)oc3cc(O)cc(C)c3c2c1`, the outcome in the series on Staphylococcus aureus, in the series on Streptococcus pneumoniae, in the series with Enterococcus faecium, with Enterobacter cloacae, in the series on Aspergillus ficuum and with Candida albicans was inactive. In addition, the result in the series with Escherichia coli, in the series with Klebsiella pneumoniae, in the series with Pseudomonas aeruginosa, in the series with Acinetobacter baumannii, with Pichia kudriavzevii and in the series on Aspergillus fumigatus was inactive.
As for `COc1c(CC(C)O)c2c3c(CC(C)O)c(OC)c(=O)c4c(O)cc5c(c6c(cc(O)c(c1=O)c62)OCO5)c43` (centres undefined), the outcome in the series with Staphylococcus aureus, in the series on Streptococcus pneumoniae, with Enterococcus faecium, in the series on Enterobacter cloacae, in the series with Aspergillus ficuum and in the series with Candida albicans was inactive. Moreover, the result in the series with Escherichia coli, with Klebsiella pneumoniae, in the series on Pseudomonas aeruginosa, in the series with Acinetobacter baumannii, in the series on Pichia kudriavzevii and in the series with Aspergillus fumigatus was inactive.
On to `O=C1C[C@@H](O)[C@H]2c3c(ccc(O)c31)-c1ccc(O)c3c1[C@]2(O)C=CC3=O`, for which the result with Staphylococcus aureus, in the series on Streptococcus pneumoniae, in the series on Enterococcus faecium, with Enterobacter cloacae, in the series with Aspergillus ficuum and in the series with Candida albicans was inactive. Further, the result in the series with Escherichia coli, in the series with Klebsiella pneumoniae, in the series on Pseudomonas aeruginosa, with Acinetobacter baumannii, in the series on Pichia kudriavzevii and in the series on Aspergillus fumigatus was inactive.
Take `COc1cc(O)c2c(c1)C1C[C@H](O)[C@@H](O)C[C@@]1(C)OC2=O` (some centres undefined): the result in the series on Staphylococcus aureus, with Streptococcus pneumoniae, in the series on Enterococcus faecium, in the series on Enterobacter cloacae, in the series with Aspergillus ficuum and with Candida albicans was inactive. Also, the outcome with Escherichia coli, with Klebsiella pneumoniae, with Pseudomonas aeruginosa, in the series with Acinetobacter baumannii, in the series on Pichia kudriavzevii and in the series with Aspergillus fumigatus was inactive.
Regarding `COc1cc(O)c(C(=O)O)c(-c2c(C)cc(C(=O)O)oc2=O)c1` [ALTERNARIAN ACID], the viability at 24 h, 10 ug/ml in [1] turned out to be 99.2%. In addition, the outcome in the series on Staphylococcus aureus, with Streptococcus pneumoniae, in the series with Enterococcus faecium, in the series with Enterobacter cloacae, in the series with Aspergillus ficuum and in the series on Candida albicans was inactive. For the same molecule, the result in the series on Escherichia coli, in the series on Klebsiella pneumoniae, in the series with Pseudomonas aeruginosa, in the series on Acinetobacter baumannii, in the series on Pichia kudriavzevii and in the series on Aspergillus fumigatus was inactive.
As for `COc1cc(O)c2c(c1)C1=C[C@H](O)[C@@H](O)C[C@]1(C)OC2=O`, the outcome in the series with Staphylococcus aureus, in the series on Streptococcus pneumoniae, in the series on Enterococcus faecium, in the series on Enterobacter cloacae, in the series with Aspergillus ficuum and in the series on Candida albicans was inactive. For the same molecule, the result in the series on Escherichia coli, in the series with Klebsiella pneumoniae, in the series with Pseudomonas aeruginosa, in the series on Acinetobacter baumannii, with Pichia kudriavzevii and with Aspergillus fumigatus was inactive.
